Laboratory results reported in ChEMBL document CHEMBL4346672, “Antimicrobial and KPC/AmpC inhibitory activity of functionalized benzosiloxaboroles” (Eur J Med Chem, 2019).
≈ marks a conversion by molar mass, not a printed value. Calls of active or inactive are those of the source. The calls are words filed in the database; no cut-off is given here.

Test system: Proteus mirabilis
Assay: Antibacterial activity against Proteus mirabilis ATCC 12453 assessed as diameter of zone inhibition measured after 18 hrs by CLSI disc diffusion method
Assay type: functional
Conditions: not given
In short: (§1)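 Disc diffusion on Mueller-Hinton II agar. Compounds dissolved in DMSO. Strains stored at -80 °C and subcultured twice on tryptic soy agar before testing. Inhibition zones read after 35 °C, 18 h.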

Row | SMILES | diameter of the inhibition zone (DIZ)
1 | C[Si]1(C)OB(O)c2ccc(C=O)c(F)c21 | inactive

Test system: Enterococcus faecalis
Assay: Antibacterial activity against Enterococcus faecalis ATCC 29212 measured after 18 hrs by CLSI broth dilution method
Assay type: functional
Conditions: ATCC 29212, 18 h
In short: (§2)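 Broth MIC in Mueller-Hinton II broth following CLSI, compounds dissolved in DMSO. Strains subcultured twice on tryptic soy agar before testing. Growth read after 35 °C, 18 h.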

Row | MIC | SMILES
2 | 400 µg/mL (≈ 1790 µM) | C[Si]1(C)OB(O)c2ccc(C=O)c(F)c21

Test system: Bordetella bronchiseptica
Assay: Antibacterial activity against Bordetella bronchiseptica ATCC 4617 measured after 18 hrs by CLSI broth dilution method
Assay type: functional
Conditions: ATCC 4617, 18 h
In short: as §2

Row | MIC | SMILES
3 | > 400 µg/mL | C[Si]1(C)OB(O)c2ccc(C=O)c(F)c21

Test system: Klebsiella pneumoniae
Assay: Antibacterial activity against Klebsiella pneumoniae ATCC 13883 measured after 18 hrs by CLSI broth dilution method
Assay type: functional
Conditions: ATCC 13883, 18 h
In short: as §2

Row | MIC | SMILES
4 | > 400 µg/mL | C[Si]1(C)OB(O)c2ccc(C=O)c(F)c21

Test system: Enterococcus faecium
Assay: Antibacterial activity against Enterococcus faecium ATCC 6057 assessed as diameter of zone inhibition measured after 18 hrs by CLSI disc diffusion method
Assay type: functional
Conditions: not given
In short: as §1

Row | SMILES | diameter of the inhibition zone (DIZ)
5 | C[Si]1(C)OB(O)c2ccc(C=O)c(F)c21 | inactive

Test system: Proteus mirabilis
Assay: Antibacterial activity against Proteus mirabilis ATCC 12453 measured after 18 hrs by CLSI broth dilution method
Assay type: functional
Conditions: ATCC 12453, 18 h
In short: as §2

Row | MIC | SMILES
6 | > 400 µg/mL | C[Si]1(C)OB(O)c2ccc(C=O)c(F)c21

Test system: Acinetobacter baumannii
Assay: Antibacterial activity against Acinetobacter baumannii ATCC 19606 assessed as diameter of zone inhibition measured after 18 hrs by CLSI disc diffusion method
Assay type: functional
Conditions: not given
In short: as §1

Row | SMILES | diameter of the inhibition zone (DIZ)
7 | C[Si]1(C)OB(O)c2ccc(C=O)c(F)c21 | inactive

Test system: Klebsiella pneumoniae
Assay: Antibacterial activity against Klebsiella pneumoniae ATCC 13883 assessed as fold reduction of MIC in presence of efflux pump inhibitor PAbetaN incubated for 18 hrs by broth microdilution method
Assay type: functional
Conditions: not given
In short: (§3)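 MICs determined with and without PAβN at 50 mg/L in Mueller-Hinton broth containing 1 mM MgSO₄. 2-fold serial dilutions per CLSI. Fold change taken from the paired MICs after 35 °C, 18 h.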

Row | SMILES | fold change (FC)
8 | C[Si]1(C)OB(O)c2ccc(C=O)c(F)c21 | 4

Test system: Bacillus subtilis
Assay: Antibacterial activity against Bacillus subtilis ATCC 6633 assessed as diameter of zone inhibition measured after 18 hrs by CLSI disc diffusion method
Assay type: functional
Conditions: not given
In short: as §1

Row | SMILES | diameter of the inhibition zone (DIZ)
9 | C[Si]1(C)OB(O)c2ccc(C=O)c(F)c21 | 22 mm

Test system: Candida parapsilosis
Assay: Antifungal activity against Candida parapsilosis ATCC 22019 assessed as decrease in fungal cell growth at 0.78 to 12.5 mg/L incubated for 24 hrs by CLSI broth dilution method
Assay type: functional
Conditions: Lodderomyces parapsilosis, ATCC 22019, 24 h
In short: (§4)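 Yeast broth dilution in RPMI 1640 with 2% glucose, compounds in DMSO. Yeasts pre-grown on Sabouraud dextrose agar. Growth read after 35 °C, 24 h.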

Row | MIC | SMILES
10 | 400 µg/mL (≈ 1790 µM) | C[Si]1(C)OB(O)c2ccc(C=O)c(F)c21

Test system: Serratia marcescens
Conditions: ATCC 13880

Row | SMILES | DIZ
11 | C[Si]1(C)OB(O)c2ccc(C=O)c(F)c21 | inactive

Test system: Pichia kudriavzevii
Assay: Antifungal activity against Candida krusei ATCC 6258 assessed as diameter of zone inhibition incubated for 24 hrs by CLSI disc diffusion method
Assay type: functional
Conditions: not given
In short: (§5)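 Yeast disc diffusion on Mueller-Hinton agar supplemented with 2% glucose and 0.5 mg/L methylene blue. Compounds in DMSO. Yeasts subcultured on Sabouraud dextrose agar before testing. Zones read after 35 °C, 24 h.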

Row | SMILES | diameter of the inhibition zone (DIZ)
12 | C[Si]1(C)OB(O)c2ccc(C=O)c(F)c21 | inactive

Test system: Serratia marcescens
Assay: Antibacterial activity against Serratia marcescens ATCC 13880 measured after 18 hrs by CLSI broth dilution method
Assay type: functional
Conditions: ATCC 13880, 18 h
In short: as §2

Row | MIC | SMILES
13 | > 400 µg/mL | C[Si]1(C)OB(O)c2ccc(C=O)c(F)c21

Test system: Escherichia coli
Assay: Antibacterial activity against Escherichia coli ATCC 25922 assessed as diameter of zone inhibition measured after 18 hrs by CLSI disc diffusion method
Assay type: functional
Conditions: not given
In short: as §1

Row | SMILES | diameter of the inhibition zone (DIZ)
14 | C[Si]1(C)OB(O)c2ccc(C=O)c(F)c21 | inactive

Test system: Candida albicans
Assay: Antifungal activity against Candida albicans ATCC 90028 assessed as diameter of zone inhibition incubated for 24 hrs by CLSI disc diffusion method
Assay type: functional
Conditions: not given
In short: as §5

Row | SMILES | diameter of the inhibition zone (DIZ)
15 | C[Si]1(C)OB(O)c2ccc(C=O)c(F)c21 | inactive

Test system: Acinetobacter baumannii
Assay: Antibacterial activity against Acinetobacter baumannii ATCC 19606 measured after 18 hrs by CLSI broth dilution method
Assay type: functional
Conditions: ATCC 19606, 18 h
In short: as §2

Row | MIC | SMILES
16 | > 400 µg/mL | C[Si]1(C)OB(O)c2ccc(C=O)c(F)c21

Test system: Klebsiella pneumoniae
Conditions: ATCC 13883

Row | SMILES | DIZ
17 | C[Si]1(C)OB(O)c2ccc(C=O)c(F)c21 | inactive

Test system: Bordetella bronchiseptica
Assay: Antibacterial activity against Bordetella bronchiseptica ATCC 4617 assessed as diameter of zone inhibition measured after 18 hrs by CLSI disc diffusion method
Assay type: functional
Conditions: not given
In short: as §1

Row | SMILES | diameter of the inhibition zone (DIZ)
18 | C[Si]1(C)OB(O)c2ccc(C=O)c(F)c21 | inactive

Test system: Enterococcus faecalis
Assay: Antibacterial activity against Enterococcus faecalis ATCC 29212 assessed as diameter of zone inhibition measured after 18 hrs by CLSI disc diffusion method
Assay type: functional
Conditions: not given
In short: as §1

Row | SMILES | diameter of the inhibition zone (DIZ)
19 | C[Si]1(C)OB(O)c2ccc(C=O)c(F)c21 | inactive

Test system: Stenotrophomonas maltophilia
Assay: Antibacterial activity against Stenotrophomonas maltophilia ATCC 13637 assessed as fold reduction of MIC in presence of efflux pump inhibitor PAbetaN incubated for 18 hrs by broth microdilution method
Assay type: functional
Conditions: not given
In short: as §3

Row | SMILES | fold change (FC)
20 | C[Si]1(C)OB(O)c2ccc(C=O)c(F)c21 | 16

Test system: Stenotrophomonas maltophilia
Assay: Antibacterial activity against Stenotrophomonas maltophilia ATCC 13637 measured after 18 hrs by CLSI broth dilution method
Assay type: functional
Conditions: ATCC 13637, 18 h
In short: as §2

Row | MIC | SMILES
21 | > 400 µg/mL | C[Si]1(C)OB(O)c2ccc(C=O)c(F)c21

Test system: Burkholderia cepacia
Assay: Antibacterial activity against Burkholderia cepacia ATCC 25416 assessed as diameter of zone inhibition measured after 18 hrs by CLSI disc diffusion method
Assay type: functional
Conditions: not given
In short: as §1

Row | SMILES | diameter of the inhibition zone (DIZ)
22 | C[Si]1(C)OB(O)c2ccc(C=O)c(F)c21 | inactive

Test system: Meyerozyma guilliermondii
Assay: Antifungal activity against Candida guilliermondii IBA 155 assessed as diameter of zone inhibition incubated for 24 hrs by CLSI disc diffusion method
Assay type: functional
Conditions: not given
In short: as §5

Row | SMILES | diameter of the inhibition zone (DIZ)
23 | C[Si]1(C)OB(O)c2ccc(C=O)c(F)c21 | inactive

Test system: not listed separately
Assay: Dissociation constant, pKa1 of compound in 0.1 M NaOH by potentiometric analysis
Assay type: physicochemical
Conditions: not given

Row | pKa | SMILES
24 | 5.4 | C[Si]1(C)OB(O)c2ccc(C=O)c(F)c21

Test system: Staphylococcus aureus
Assay: Antibacterial activity against Staphylococcus aureus ATCC 6538P measured after 18 hrs by CLSI broth dilution method
Assay type: functional
Conditions: not given
In short: as §2

Row | MIC | SMILES
25 | 25 µg/mL (≈ 112 µM) | C[Si]1(C)OB(O)c2ccc(C=O)c(F)c21

Test system: Candida tropicalis
Assay: Antifungal activity against Candida tropicalis IBA 171 assessed as diameter of zone inhibition incubated for 24 hrs by CLSI disc diffusion method
Assay type: functional
Conditions: not given
In short: as §5

Row | SMILES | diameter of the inhibition zone (DIZ)
26 | C[Si]1(C)OB(O)c2ccc(C=O)c(F)c21 | inactive

Test system: Enterobacter cloacae
Assay: Antibacterial activity against Enterobacter cloacae DSM 6234 measured after 18 hrs by CLSI broth dilution method
Assay type: functional
Conditions: DSM 6234, 18 h
In short: as §2

Row | MIC | SMILES
27 | > 400 µg/mL | C[Si]1(C)OB(O)c2ccc(C=O)c(F)c21

Test system: Staphylococcus epidermidis
Assay: Antibacterial activity against Staphylococcus epidermidis ATCC 12228 assessed as diameter of zone inhibition measured after 18 hrs by CLSI disc diffusion method
Assay type: functional
Conditions: not given
In short: as §1

Row | SMILES | diameter of the inhibition zone (DIZ)
28 | C[Si]1(C)OB(O)c2ccc(C=O)c(F)c21 | 27 mm

Test system: Escherichia coli
Assay: Antibacterial activity against Escherichia coli ATCC 25922 assessed as fold reduction of MIC in presence of efflux pump inhibitor PAbetaN incubated for 18 hrs by CLSI broth microdilution method
Assay type: functional
Conditions: not given
In short: as §3

Row | SMILES | fold change (FC)
29 | C[Si]1(C)OB(O)c2ccc(C=O)c(F)c21 | 16

Test system: Proteus mirabilis
Assay: Antibacterial activity against Proteus mirabilis ATCC 12453 assessed as fold reduction of MIC in presence of efflux pump inhibitor PAbetaN incubated for 18 hrs by broth microdilution method
Assay type: functional
Conditions: not given
In short: as §3

Row | SMILES | fold change (FC)
30 | C[Si]1(C)OB(O)c2ccc(C=O)c(F)c21 | 4

Test system: Pseudomonas aeruginosa
Assay: Antibacterial activity against Pseudomonas aeruginosa ATCC 27853 measured after 18 hrs by CLSI broth dilution method
Assay type: functional
Conditions: ATCC 27853, 18 h
In short: as §2

Row | MIC | SMILES
31 | > 400 µg/mL | C[Si]1(C)OB(O)c2ccc(C=O)c(F)c21

Test system: Burkholderia cepacia
Assay: Antibacterial activity against Burkholderia cepacia ATCC 25416 measured after 18 hrs by CLSI broth dilution method
Assay type: functional
Conditions: ATCC 25416, 18 h
In short: as §2

Row | MIC | SMILES
32 | > 400 µg/mL | C[Si]1(C)OB(O)c2ccc(C=O)c(F)c21

Test system: Staphylococcus aureus
Assay: Antibacterial activity against Staphylococcus aureus ATCC 6538P assessed as diameter of zone inhibition measured after 18 hrs by CLSI disc diffusion method
Assay type: functional
Conditions: not given
In short: as §1

Row | SMILES | diameter of the inhibition zone (DIZ)
33 | C[Si]1(C)OB(O)c2ccc(C=O)c(F)c21 | 21 mm

Test system: Enterococcus faecium
Assay: Antibacterial activity against Enterococcus faecium ATCC 6057 measured after 18 hrs by CLSI broth dilution method
Assay type: functional
Conditions: ATCC 6057, 18 h
In short: as §2

Row | MIC | SMILES
34 | 200 µg/mL (≈ 893 µM) | C[Si]1(C)OB(O)c2ccc(C=O)c(F)c21

Test system: Candida parapsilosis
Assay: Antifungal activity against Candida parapsilosis ATCC 22019 assessed as diameter of zone inhibition incubated for 24 hrs by CLSI disc diffusion method
Assay type: functional
Conditions: not given
In short: as §5

Row | SMILES | diameter of the inhibition zone (DIZ)
35 | C[Si]1(C)OB(O)c2ccc(C=O)c(F)c21 | inactive

Test system: Meyerozyma guilliermondii
Assay: Antifungal activity against Candida guilliermondii IBA 155 assessed as decrease in fungal cell growth at 0.78 to 12.5 mg/L incubated for 24 hrs by CLSI broth dilution method
Assay type: functional
Conditions: IBA 155, 24 h
In short: as §4

Row | MIC | SMILES
36 | > 400 µg/mL | C[Si]1(C)OB(O)c2ccc(C=O)c(F)c21
